Converted amounts (≈) assume the structure as drawn.
molecular target: T1, NH(3)-dependent NAD(+) synthetase (Bacillus anthracis, UniProt Q81RP3); assay: Inhibition of Bacillus anthracis NAD synthetase
T1 sequence (Q81RP3 whole entry): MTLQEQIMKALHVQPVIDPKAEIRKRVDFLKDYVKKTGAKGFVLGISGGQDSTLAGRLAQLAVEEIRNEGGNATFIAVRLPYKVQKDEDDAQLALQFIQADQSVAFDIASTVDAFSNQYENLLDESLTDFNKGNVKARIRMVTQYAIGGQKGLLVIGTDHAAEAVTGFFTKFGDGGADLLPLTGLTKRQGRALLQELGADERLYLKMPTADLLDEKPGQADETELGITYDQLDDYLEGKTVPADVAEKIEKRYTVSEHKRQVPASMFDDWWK
Method in brief: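 Purified B. anthracis NADs (6 μg/ml) in 60 mM HEPPS pH 8.5 with 0.5 mM NH4Cl, 20 mM KCl, 10 mM MgCl2, 0.1 mM NaAD, 2.5% DMSO and 0.3% BOG. Started with 0.2 mM ATP, quenched with guanidine-HCl after 10 min. Compounds tested 600 to 0.6 μM in doubling dilutions. NAD measured by reverse-phase HPLC peak height. IC50 is the average of duplicate runs.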

Q: Which IC50 does the source give for `NC(=O)c1c(NC(=S)NC(=O)c2cccc([N+](=O)[O-])c2)sc2c1CCCC2` here?
A: The IC50 was 186 µM.

Q: For `O=C(Cn1nnc(N2CCOCC2)n1)N/N=C/c1ccc(-c2cccc([N+](=O)[O-])c2)o1`, which IC50 is on record?
A: Its IC50 is 109 µM.

Q: `COc1ccc(Br)c(-c2nnc(-c3ccccc3NC(=O)NC(=O)c3ccccc3Cl)o2)c1` was tested. Which IC50 did it give?
A: Its IC50 is 220 µM.

Q: `N#C/C(=C\c1ccccc1[N+](=O)[O-])C(=O)c1ccccc1` was tested. Which IC50 did it give?
A: The IC50 was 51 µM.

tested on: Bacillus anthracis; assay: Antibacterial activity against Bacillus anthracis Sterne; assay type: functional

Q: `COc1ccc(Oc2ccc([N+](=O)[O-])cc2C(=O)Nc2ccc(S(N)(=O)=O)cc2)cc1` was tested. Which MIC did it give?
A: Its MIC is greater than 240 µM.

Q: `O=C(CCC(=O)Nc1ccc(Nc2ccccc2)cc1)Nc1ccc(Nc2ccccc2)cc1` was tested. Which MIC did it give?
A: The MIC was greater than 222 µM.

Q: For `Cc1cc(C)c2oc(-c3cccc(NC(=O)/C=C/c4cccc([N+](=O)[O-])c4)c3)nc2c1`, which MIC is on record?
A: Its MIC is greater than 240 µM.

Q: With `O=C(Nc1cccc(/N=C/c2cc([N+](=O)[O-])ccc2O)c1)c1cccc(Br)c1` as the compound, how does the MIC read?
A: Its MIC is greater than 227 µM.

Q: With `O=C(Nc1cccc(/N=C/c2cc([N+](=O)[O-])ccc2O)c1)c1ccc(Cl)cc1Cl` as the compound, how does the MIC read?
A: The MIC was greater than 232 µM.

Q: Which MIC does the source give for `COc1cccc(NC(=O)Nc2nnc(COc3ccc([N+](=O)[O-])cc3)s2)c1` here?
A: Its MIC is greater than 240 µM.

Q: `NC(=O)c1c(NC(=S)NC(=O)c2cccc([N+](=O)[O-])c2)sc2c1CCCC2` was tested. Which MIC did it give?
A: Its MIC is greater than 240 µM.

Q: With `NC(=O)c1ccc(NC(=O)c2ccc(Oc3ccc([N+](=O)[O-])cc3Cl)cc2)cc1` as the compound, how does the MIC read?
A: Its MIC is greater than 240 µM.

Q: How did the MIC turn out when `N/C(=N\OC(=O)c1ccc(Cl)c(Cl)c1)c1cccc(CSc2ccccn2)c1` was run?
A: The MIC was greater than 240 µM.

Q: Which MIC does the source give for `O=C(Cn1nnc(N2CCOCC2)n1)N/N=C/c1ccc(-c2cccc([N+](=O)[O-])c2)o1` here?
A: The MIC was greater than 240 µM.

Q: For `COc1ccc(NC(=O)Nc2cccc(NC(=O)Nc3ccc(OC)cc3)c2F)cc1`, which MIC is on record?
A: The MIC was greater than 240 µM.

Q: Which MIC does the source give for `COc1ccc(NC(=O)Nc2ccc(Oc3ncnc4cc(Cl)ccc34)nc2)cc1OC1CCCC1` here?
A: Its MIC is greater than 240 µM.

Q: How did the MIC turn out when `O=C(Nc1cccc(Oc2ccc3c(c2)C(=O)N(c2ccccc2)C3=O)c1)c1cccc([N+](=O)[O-])c1` was run?
A: Its MIC is greater than 240 µM.

Q: For `O=C(Nc1cccc(C(=O)Nc2cccc3ccccc23)c1)c1cccc([N+](=O)[O-])c1`, which MIC is on record?
A: The MIC was greater than 240 µM.

Q: Which MIC does the source give for `COc1ccccc1NC(=O)NC(=O)c1ccc(-c2csnn2)cc1` here?
A: Its MIC is greater than 240 µM.

Q: How did the MIC turn out when `COc1ccc(Br)c(-c2nnc(-c3ccccc3NC(=O)NC(=O)c3ccccc3Cl)o2)c1` was run?
A: The MIC was greater than 240 µM.

Q: Which MIC does the source give for `Cc1cc(-c2nnc(CSc3nnc(NC(=O)c4ccc(F)c(Cl)c4)s3)o2)ccc1[N+](=O)[O-]` here?
A: Its MIC is greater than 240 µM.

Q: With `COc1ccccc1NC(=O)COc1ccc(/C=C(/C#N)c2nc3ccccc3[nH]2)cc1` as the compound, how does the MIC read?
A: Its MIC is greater than 240 µM.

Q: Which MIC does the source give for `Cc1c(NC(=O)c2ccc(N3CCCC3)c([N+](=O)[O-])c2)cccc1-c1nc2ccccc2[nH]1` here?
A: The MIC was greater than 240 µM.

Q: How did the MIC turn out when `COc1ccc(CCNC(=O)NCc2cccc(CNC(=O)NCCc3ccc(OC)cc3)c2)cc1` was run?
A: Its MIC is greater than 204 µM.

Q: For `O=C(Nc1ccc([N+](=O)[O-])cc1)Nc1ccc(S(=O)(=O)Nc2ccc(Cl)c(Cl)c2)cc1`, which MIC is on record?
A: Its MIC is 1.9 µM (≈ 0.915 µg/mL).

Q: For `CCc1ccc(S(=O)(=O)Nc2c([N+](=O)[O-])ccc3ccccc23)cc1`, which MIC is on record?
A: Its MIC is 3.8 µM (≈ 1.35 µg/mL).

Q: Which MIC does the source give for `O=C1C=C(Nc2ccccc2C(=O)O)C(=O)C=C1Nc1ccccc1C(=O)O` here?
A: The MIC was greater than 264 µM.

Q: With `O=C(Cn1cc(/C=C/c2[nH]c(=O)[nH]c(=O)c2[N+](=O)[O-])c2ccccc21)Nc1ccc(F)cc1` as the compound, how does the MIC read?
A: Its MIC is greater than 223 µM.

Q: With `O=C(Nc1ccc([N+](=O)[O-])cc1)c1ccc(-c2nnc(-c3ccccc3)o2)cc1` as the compound, how does the MIC read?
A: Its MIC is greater than 259 µM.

Q: Which MIC does the source give for `O=C(Nc1ccc(S(=O)(=O)Nc2ncccn2)cc1)Nc1ccc(Cl)c(Cl)c1` here?
A: Its MIC is 15 µM (≈ 6.57 µg/mL).

Q: How did the MIC turn out when `O=[N+]([O-])c1ccc(O)c(/C=N/c2cccc(O)c2)c1` was run?
A: Its MIC is greater than 387 µM.

Q: For `N#C/C(=C\c1ccccc1[N+](=O)[O-])C(=O)c1ccccc1`, which MIC is on record?
A: The MIC was 120 µM (≈ 33.4 µg/mL).

Q: With `O=C(COC(=O)c1ccc(NC(=O)c2ccc([N+](=O)[O-])cc2)cc1)c1ccc(F)cc1` as the compound, how does the MIC read?
A: The MIC was greater than 237 µM.

Q: Which MIC does the source give for `O=C(Nc1ccc2oc(-c3cc(Br)ccc3Cl)nc2c1)c1cccc([N+](=O)[O-])c1` here?
A: The MIC was greater than 240 µM.

Q: Which MIC does the source give for `O=C(Nc1ccc(Cc2ccc(NC(=O)c3ccc4c(c3)OCO4)cc2)cc1)c1ccc2c(c1)OCO2` here?
A: Its MIC is greater than 240 µM.

Q: With `O=[N+]([O-])c1ccc(-c2cnc(N/N=C/c3cccc([N+](=O)[O-])c3)nc2)cc1` as the compound, how does the MIC read?
A: The MIC was greater than 274 µM.

Q: Which MIC does the source give for `CCOC(=O)C1=C(Nc2cccc3ccccc23)S/C(=C\c2ccc([N+](=O)[O-])cc2)C1=O` here?
A: The MIC was greater than 224 µM.

Q: For `Nc1ncnc(Nc2ccc(Cl)cc2C(=O)c2ccccc2Cl)c1[N+](=O)[O-]`, which MIC is on record?
A: The MIC was greater than 247 µM.

Q: Which MIC does the source give for `O=C(Nc1ccccc1)Nc1ccc(NC(=O)c2ccc(NC(=O)Nc3ccccc3)cc2)cc1` here?
A: Its MIC is greater than 240 µM.

Q: How did the MIC turn out when `Cc1onc(-c2ccccc2)c1NC(=O)Nc1ccc(Oc2ncnc3cc(Cl)ccc23)nc1` was run?
A: The MIC was greater than 240 µM.

Q: For `O=C(NC(=S)Nc1cc(-c2nc3ccccc3[nH]2)ccc1Cl)c1ccccc1[N+](=O)[O-]`, which MIC is on record?
A: The MIC was greater than 240 µM.

Q: `Cc1ccc(C(=O)Nc2cccc(-c3nc4ccccc4[nH]3)c2)cc1` was tested. Which MIC did it give?
A: Its MIC is greater than 240 µM.

Q: For `Nc1c(C(=O)c2ccc([N+](=O)[O-])cc2)sc(Nc2ccccc2)c1-c1nc2ccccc2[nH]1`, which MIC is on record?
A: Its MIC is greater than 240 µM.

Q: Which MIC does the source give for `O=C(Nc1ccc(/N=N/c2ccccc2)cc1)c1ccc([N+](=O)[O-])cc1` here?
A: Its MIC is greater than 240 µM.

Q: Which MIC does the source give for `Cc1ccc(-c2nc3cc(Cl)ccc3o2)cc1CC(=O)c1cc([N+](=O)[O-])c(C)c([N+](=O)[O-])c1` here?
A: Its MIC is greater than 240 µM.

Q: `O=C(CSc1nc(Nc2ccccc2)nc(N2CCOCC2)n1)Nc1ccc([N+](=O)[O-])cc1O` was tested. Which MIC did it give?
A: The MIC was 15 µM (≈ 7.25 µg/mL).

Q: With `NC(=O)c1ccc(/N=C/c2cc([N+](=O)[O-])ccc2Cl)cc1` as the compound, how does the MIC read?
A: The MIC was greater than 329 µM.

Source: ChEMBL document CHEMBL1153931
